High-throughput results deposited in PubChem by several laboratories.
A selection: hits, their analogues and other compounds. The true share with any hit is near 1.8%.
Rev-erbA mod – modulates human Rev-erb alpha binding to DNA | P20393 | Rev-erbα–FITC-DNA binding, fluorescence polarization, 90 min | activity, % at 10 µM | 370,000 compounds, 0.79% hits | AID 1259318;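 active = activity above about 14%, limit read from the data; passing the limit was not always enough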;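 also: 0% = DMSO wells with 35 nM protein and 100% = DMSO wells with 750 nM protein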
Target sequence (P20393 whole entry, looked up): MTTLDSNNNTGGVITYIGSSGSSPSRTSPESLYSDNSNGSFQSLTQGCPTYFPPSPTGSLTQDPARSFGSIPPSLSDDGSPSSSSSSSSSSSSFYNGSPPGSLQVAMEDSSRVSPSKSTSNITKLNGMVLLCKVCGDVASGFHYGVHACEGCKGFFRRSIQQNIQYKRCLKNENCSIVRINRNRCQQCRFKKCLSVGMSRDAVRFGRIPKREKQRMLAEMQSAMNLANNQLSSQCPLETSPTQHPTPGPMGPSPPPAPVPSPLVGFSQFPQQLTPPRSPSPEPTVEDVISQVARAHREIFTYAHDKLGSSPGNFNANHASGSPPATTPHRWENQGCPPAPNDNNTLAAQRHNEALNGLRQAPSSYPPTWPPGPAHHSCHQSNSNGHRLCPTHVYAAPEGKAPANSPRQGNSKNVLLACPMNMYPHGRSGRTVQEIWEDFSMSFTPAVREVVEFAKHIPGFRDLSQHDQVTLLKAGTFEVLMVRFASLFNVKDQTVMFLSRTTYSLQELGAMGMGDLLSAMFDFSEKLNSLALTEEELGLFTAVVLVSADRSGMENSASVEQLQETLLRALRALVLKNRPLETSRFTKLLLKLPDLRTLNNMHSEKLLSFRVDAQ
NR2E3 ag-1 – activates human NR2E3 receptor | inhibition of corepressor binding, % at 3.98 µM | 360,000 compounds, 0.35% hits | AID 602229 | CHO-S Gal4-NCOR/VP16-NR2E3 two-hybrid, luciferase;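 active = inhibition above the mean of all tested compounds plus 3 SD, cut at about 70% in these data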;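 also: 0% = DMSO with NR2E3 transfected cells and 100% = cells lacking NR2E3 construct; higher means lower luciferase signal from less NR2E3 corepressor binding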
PG9 Ab binder – binds the HIV-1 gp120 antibody PG9; TR-FRET gp120-PG9 antibody binding; inhibition, % at 6.7 µM; 360,000 compounds, 0.43% hits; in the data active = inhibition above about 8.5%
NR2E3 ag-2 – activates human photoreceptor nuclear receptor NR2E3; GST-NR2E3/biotin-RetCOR TR-FRET, 1536-well; inhibition of corepressor binding, % at 4.78 µM; AID 2300; 320,000 compounds, 0.12% hits;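 active = percent inhibition above the cutoff of mean plus 3 SD of all tested compounds, set per screening campaign, cut at about 20% in these data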;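 also: 0% = DMSO wells and 100% = biotin wells as full block of FRET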
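Material: NR2E3–RetCOR corepressor complex / Amount: 1.35 nM GST-NR2E3 / Medium: Tris pH 7.5 / Compound: single nominal compound dose of 4.8 µM / Incubation: 5 h at 4 °C / Technique: TR-FRET, Eu(K)-anti-GST donor, streptavidin-D2 acceptor, ex 340, em 617/671 nm / Read-out basis: percent loss of FRET ratio relative to control wells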
GalR3 antagonist – human GalR3 antagonism | HEK293 GalR3-CNG cAMP membrane potential fluorescence; galR3 body fused to GalR1 C-terminus | O60755 | AID 651719 | inhibition, % at 3 µM | 360,000 compounds, 0.44% hits;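 active = inhibition above the screen-wide average plus 3 SD, cut at about 13% in these data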;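 also: forskolin and galanin both at EC90 stimulate the cells; cAMP rise reported by CNG channel membrane potential dye signal; 0% = forskolin plus galanin with DMSO and 100% = forskolin alone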
NR1D1 mod conf – Rev-erb alpha (human) modulation, hit confirmation. shares compounds with Rev-erbA mod. Rev-erb alpha FITC-DNA binding, fluorescence polarization, 90 min. activation, % at 25 µM. 3,000 compounds, 61% hits. AID 1259319;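 active = activation at or above a set limit, or at least 3 SD above the negative control mean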;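 also: 0% = 35 nM protein with DMSO and 100% = 750 nM protein high control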
RORg DNA counter – RORgamma DNA-binding activity, dose-response counter-screen; shares compounds with Rev-erbA mod; purified RORgamma protein-FITC-DNA binding, fluorescence polarization; IC50, µM; 910 compounds, 8% hits;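 active = Compounds whose fitted half-maximal concentration for disrupting protein-DNA binding is below 10 micromolar; the record names Rev-erb in its text, so the target is in doubt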
Numbers without * were called inactive; i = inactive; . = no result shown.

SMILES	Rev-erbA mod	NR2E3 ag-1	PG9 Ab binder	NR2E3 ag-2	GalR3 antagonist	NR1D1 mod conf	others
COc1ccc2c(Cl)c(-c3nnc(SCC(=O)c4ccccc4)n3C)sc2c1	95.3*	2.3	1.1	-4.2	7.3	117.2*	RORg DNA counter=i
Cc1nc(NC(=O)c2ccc(-c3cc4ccccc4oc3=O)cc2)ccc1Br	35.6*	5.4	1.4	-5.5	-4.5	-7.5
Cc1ccc(-n2c(SCC(=O)c3ccccc3Br)nnc2-c2ccncc2)cc1	-3.3	.	.	.	.	.
COCc1cc(N2CCN(C(=O)OC(C)(C)C)C[C@H]2C)ccc1N1CC[C@H](O)C1	5.8	.	4.3	.	-6.1	.
C[C@H]1COc2cc(Br)ccc2S(=O)(=O)N1Cc1cn(Cc2ccc(Cl)cc2)nn1	-1.8	.	.	.	.	.
COc1cc2ccccc2cc1C(=O)Nc1ccc(Cl)cn1	31.2*	-42.0	0.5	1.6	6.5	17.0
Cn1cc(CNC(=O)c2cc(COc3ccc4c(c3)CCCC4)on2)cn1	-4.0	6.3	-1.1	3.0	-1.7	.
CC(C)C[C@@H]1COc2cccc(N3CCCC3)c2S(=O)(=O)N1C	-0.3	.	.	.	.	.
COc1ccc(NC(=O)CSc2nc(C)cc(=O)[nH]2)cc1OC	-2.0	.	.	.	.	.
Cc1c(N2C(=O)/C(=C/c3ccccc3)SC2=S)c(=O)n(-c2ccccc2)n1C	-3.0	11.1	-1.1	-0.4	6.9	.
Cc1cc(C(C)c2ccccc2)c(O)c(CN2CCOCC2)c1C (stereo unspecified)	32.8*	-29.3	-0.1	-0.6	-7.5	43.2*	RORg DNA counter=>40
CCOC(=O)c1ccccc1NC(=O)c1n[nH]c(=O)c2ccccc12	52.9*	0.0	0.2	4.2	-4.1	25.4*
CC(=O)c1cc2c(cc1N/C(=N/S(=O)(=O)c1ccc(Br)cc1)c1ccccc1)OCO2	96.8*	9.6	0.1	2.4	-3.9	16.7
O=C(CCc1c[nH]c2ccccc12)NCCc1ccc2c(c1)OCCO2	28.3*	-13.8	-0.3	3.0	-9.5	32.1*	RORg DNA counter=i
Clc1ccc([C@H]2OC[C@@]3(CNCC4CC4)CS[C@H](c4ccc(Cl)cc4)N23)cc1	2.5	.	.	.	.	.
COc1ccc(C2=NN(C(=O)CSc3nc(=O)n4cccc(C)c4n3)C(c3ccc(C)cc3)C2)cc1 (stereo unspecified)	39.3*	3.0	-0.3	-6.5	-1.5	9.0
S=C(NCc1ccc(Cl)cc1)Nc1ccccc1	1.8	-22.8	-2.5	1.7	-4.0	.
Cc1nn(-c2ccc(F)cc2)c2sc(C(=O)N3CCCCCC3)cc12	-1.3	-5.4	-2.4	-1.2	-0.7	.
Cn1c2ccccc2c2cc(C(=O)OCC(=O)N3CC(=O)Nc4ccccc43)sc21	73.8*	-14.1	2.0	2.5	-5.7	62.0*
CCOC(=O)N1CCN(S(=O)(=O)c2ccc(C(=O)Nc3nc4ccccc4s3)cc2)CC1	33.8*	-16.7	6.6	-0.1	-2.0	21.1*
Nc1c(-c2cccs2)cnc2c(-c3ccc(F)cc3)cnn12	35.2*	-167.9	-1.9	-0.4	-10.9	6.4
C[C@H](CO)N1C[C@H](C)[C@H](CN(C)C(=O)Nc2ccc3c(c2)OCO3)OCc2cnnn2CCCC1=O	-5.3	.	-2.5	.	-4.8	.
CC1(C)CC(=O)C2=C(C1)NC(SCC(N)=O)=C(C#N)C21CCCCC1	1.8	-8.2	-2.4	2.0	-2.2	.
CNC(=O)COC(=O)c1cc2c(C)nn(-c3ccc(F)cc3)c2s1	17.4*	13.8	0.7	0.2	-5.3	13.9
NS(=O)(=O)c1ccc(CCNc2ccccc2[N+](=O)[O-])cc1	20.9*	-37.0	-1.0	1.1	-7.8	12.9
CCS(=O)(=O)N1CCN(c2ncnc3sc(C)c(C)c23)CC1	-0.7	7.1	-0.2	2.3	-7.9	.
COC(=O)[C@]12C[C@H](CC(=O)NCC34CC5CC(CC(C5)C3)C4)C(=O)N(Cc3ccc(Cl)cc3Cl)C1=C[C@H](C(C)C)O[C@@H]2C1CC1	4.2	.	.	.	.	.
